Test results published in ChEMBL document CHEMBL1671838, “Discovery of MK-1220: A Macrocyclic Inhibitor of Hepatitis C Virus NS3/4A Protease with Improved Preclinical Plasma Exposure” (ACS Med Chem Lett, 2011).

Experiments:
[1] = Cmax in Sprague-Dawley rat at 5 mg/kg, po; type: ADME, organism-based; parameters: dose 5 mg/kg, route oral; conditions: in vivo
Summary of the method: (§1)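 Oral PK study: 5 mg/kg PO in 10% Tween. Rat n = 3, dog n = 2. Plasma exposure was measured in both species, and dog liver levels were measured at 2 h and 26 h after dosing.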

[2] = Clearance in Beagle dog at 2 mg/kg, iv; type: ADME, organism-based, Canis lupus familiaris; parameters: dose 2 mg/kg, route intravenous; conditions: in vivo
Summary of the method: (§2)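 IV PK: 2 mg/kg dosed intravenously in DMSO to rat (n = 4) and dog (n = 2).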

[3] = Clearance in rhesus monkey at 1 mg/kg, iv; conditions: in vivo
[4] = Drug level in Beagle dog liver at 5 mg/kg, po after 2 hrs; type: ADME, organism-based, Canis lupus familiaris; parameters: dose 5 mg/kg, route oral; conditions: read-out: Drug uptake; summary of the method: as §1
[5] = system: Hepatitis C virus; test: Antiviral activity against HCV2a infected in human HuH7 cells assessed as inhibition of viral replication after 24 hrs in presence of 10% fetal bovine serum; type: functional, organism-based, Hepacivirus hominis; conditions: genotype 2a, Huh-7, 24 h
Summary of the method: (§3)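 Cell-based HCV replicon assay giving IC50. Genotype 1b replicon run with 10% fetal bovine serum or with 50% normal human serum. Genotype 2a replicon run with 10% FBS.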

[6] = Bioavailability in Beagle dog at 2 mg/kg, iv and 5 mg/kg, po; type: ADME, organism-based, Canis lupus familiaris; conditions: in vivo
Summary of the method: (§4)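 Bioavailability derived from IV dosing at 2 mg/kg in DMSO (rat n = 4, dog n = 2) and PO dosing at 5 mg/kg in 10% Tween (rat n = 3, dog n = 2).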

[7] = AUC in Beagle dog at 5 mg/kg, po; type: ADME, organism-based, Canis lupus familiaris; parameters: dose 5 mg/kg, route oral; conditions: plasma; summary of the method: as §1
[8] = Bioavailability in rhesus monkey at 1 mg/kg, iv and 5 mg/kg, po; conditions: in vivo
[9] = Drug level in Beagle dog liver at 5 mg/kg, po after 26 hrs; type: ADME, organism-based, Canis lupus familiaris; parameters: dose 5 mg/kg, route oral; conditions: read-out: Drug uptake
Summary of the method: (§5)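 Single oral dose of 5 mg/kg in 10% Tween vehicle; n = 3 for rat and n = 2 for dog. Liver drug concentration was measured at 24 h in rat and at 26 h in dog.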

[10] = Selectivity ratio Ki for HCV NS3/4A protease to Ki for trypsin
[11] = Half life in Beagle dog at 2 mg/kg, iv; type: ADME, organism-based, Canis lupus familiaris; parameters: dose 2 mg/kg, route intravenous; conditions: in vivo; summary of the method: as §2
[12] = Cmax in Beagle dog at 5 mg/kg, po; type: ADME, organism-based, Canis lupus familiaris; parameters: dose 5 mg/kg, route oral; conditions: in vivo; summary of the method: as §1
[13] = AUC in rhesus monkey at 5 mg/kg, po; type: ADME, organism-based, Macaca mulatta; parameters: dose 5 mg/kg, route oral; conditions: plasma
Summary of the method: (§6)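 Rhesus monkey oral PK: 5 mg/kg PO in 10% Tween, n = 2.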

[14] = Drug level in Sprague-Dawley rat liver at 5 mg/kg, po after 24 hrs; type: ADME, organism-based; parameters: dose 5 mg/kg, route oral; conditions: read-out: Drug uptake; summary of the method: as §5
[15] = system: Hepatitis C virus; test: Antiviral activity against HCV1b con1 infected in human HuH7 cells assessed as inhibition of viral replication after 24 hrs in presence of 50% normal human serum; type: functional, organism-based, Hepacivirus hominis; conditions: Con1, Huh-7, 24 h; summary of the method: as §3
[16] = system: Hepatitis C virus; test: Antiviral activity against HCV1b con1 infected in human HuH7 cells assessed as inhibition of viral replication after 24 hrs in presence of 10% fetal bovine serum; type: functional, organism-based, Hepacivirus hominis; conditions: Con1, Huh-7, 24 h; summary of the method: as §3
[17] = Half life in Sprague-Dawley rat at 2 mg/kg, iv; type: ADME, organism-based; parameters: dose 2 mg/kg, route intravenous; conditions: in vivo; summary of the method: as §2
[18] = Clearance in Sprague-Dawley rat at 2 mg/kg, iv; type: ADME, organism-based; parameters: dose 2 mg/kg, route intravenous; conditions: in vivo; summary of the method: as §2
[19] = AUC in Sprague-Dawley rat at 5 mg/kg, po; type: ADME, organism-based; parameters: dose 5 mg/kg, route oral; conditions: plasma; summary of the method: as §1
[20] = Bioavailability in Sprague-Dawley rat at 2 mg/kg, iv and 5 mg/kg, po; type: ADME, organism-based; conditions: in vivo; summary of the method: as §4
[21] = Drug level in Sprague-Dawley rat liver at 5 mg/kg, po after 4 hrs; type: ADME, organism-based; parameters: dose 5 mg/kg, route oral; conditions: read-out: Drug uptake
Summary of the method: (§7)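 Rat PK screen: 5 mg/kg given orally in PEG400, n = 2; plasma AUC calculated from a 4 h experiment, and liver concentration measured at 4 h after dosing.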

[22] = Selectivity ratio Ki for HCV NS3/4A protease to Ki for chymotrypsin
[23] = AUC in Sprague-Dawley rat plasma at 5 mg/kg, po after 4 hrs; type: ADME, organism-based; parameters: time < 4 hr, dose 5 mg/kg, route oral; summary of the method: as §7
[24] = Cmax in rhesus monkey at 5 mg/kg, po; type: ADME, organism-based, Macaca mulatta; parameters: dose 5 mg/kg, route oral; conditions: in vivo; summary of the method: as §6
[25] = Inhibition of HCV NS3/4A protease expressed Escherichia coli after 1 hr by time-resolved fluorescence assay; parameters: species or system Hepacivirus hominis
Summary of the method: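 Binding assay against genotype 1b HCV NS3/4A protease, read by time-resolved fluorescence; potency expressed as Ki.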

[26] = Half life in rhesus monkey at 1 mg/kg, iv; conditions: in vivo

Cmax [1]: 4.4 µM
clearance [2]: 3.6 mL/min/kg
clearance [3]: 8.3 mL/min/kg
concentration at 2 h [4]: 54 µM
IC50 [5]: 5 nM
bioavailability [6]: 41%
AUC [7]: 12.4 µM·h
bioavailability [8]: 9%
concentration at 26 h [9]: 10.3 µM
Ratio Ki [10]: > 50000
half-life [11]: 2.5 h
Cmax [12]: 4 µM
AUC [13]: 1.2 µM·h
concentration at 24 h [14]: 9.9 µM
IC50 [16]: 4 nM
half-life [17]: 5.7 h
clearance [18]: 3.4 mL/min/kg
AUC [19]: 12.1 µM·h
bioavailability [20]: 37%
concentration at 4 h [21]: 23 µM
Ratio Ki [22]: > 50000
AUC at 4 h [23]: 11.8 µM·h
Cmax [24]: 0.3 µM
half-life [26]: 1.3 h
Structure (SMILES): C=C[C@@H]1C[C@]1(NC(=O)[C@@H]1C[C@@H]2CN1C(=O)[C@H](C1CCCCC1)NC(=O)OCC(C)(C)CCCc1cc3c(nccc3cc1OC)O2)C(=O)NS(=O)(=O)C1CC1
IC50 [15]: 11 nM
Ki [25]: 0.02 nM
